pIC50: −log10 of the molar value. ≈ marks a conversion by molar mass, not a printed value. Blank lines part the entries; values can stand above or below the compound they belong to.
Legend:
[1] = test system: Bacillus subtilis; test: Antibacterial activity against Bacillus subtilis after 12 hrs by MTT assay; assay type: functional, organism-based
Procedure, shortened: (§1)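 MTT broth-dilution assay; drug-containing medium added to final concentrations of 320, 160, 40, 10, 2.5 and 0.25 µg/mL, each in triplicate. After 12 h, 25 µL of 5 mg/mL MTT in PBS added; after 4 h medium discarded, formazan dissolved in 150 µL DMSO with 10 min shaking, absorbance read at 490 nm; 50% inhibitory concentration reported.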

[2] = test system: Escherichia coli; test: Antibacterial activity against Escherichia coli after 12 hrs by MTT assay; assay type: functional, organism-based; procedure, shortened: as §1
[3] = test system: Pseudomonas aeruginosa; test: Antibacterial activity against Pseudomonas aeruginosa after 12 hrs by MTT assay; assay type: functional, organism-based; procedure, shortened: as §1
[4] = test system: Bacillus thuringiensis; test: Antibacterial activity against Bacillus thuringiensis after 12 hrs by MTT assay; assay type: functional, organism-based; procedure, shortened: as §1
[5] = Inhibition of Pseudomonas aeruginosa FabH after 25 mins
Procedure, shortened: (§2)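 His-tagged FabH purified by Ni-NTA (IPTG 0.5 mM induction in kanamycin LB), stored at 2 mg/mL. 20 µL reaction: 20 mM Na2HPO4 pH 7.0, 0.5 mM DTT, 0.25 mM MgCl2, 2.5 µM holo-ACP, 1 nM FabH; after 1 min, 25 µM acetyl-CoA, 0.5 mM NADH, 0.5 mM NADPH added for 25 min; 3H incorporation by liquid scintillation; inhibitors from DMSO stock, final DMSO ≤2%; IC50 determined.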

[6] = Inhibition of Escherichia coli FabH expressed in Escherichia coli BL21 (DE3) after 25 mins; procedure, shortened: as §2
[7] = Cytotoxicity against human macrophages up to 160 ug/ml after 24 hrs by MTT assay; assay type: cell-based; settings: macrophage
Procedure, shortened: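 Cells grown to 90% confluency, switched to serum-free DMEM, exposed to various concentrations for 24 h; viability by MTT, read spectrophotometrically as absorbance difference 570 minus 630 nm.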

[8] = Cytotoxicity against human macrophages assessed as change in morphology at 0.25 to 160 ug/ml after 24 hrs using Giemsa staining by phase contrast microscopic analysis; assay type: cell-based; settings: macrophage
Procedure, shortened: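 Confluent cells (100 µL stock suspension) grown to 90% confluency, medium replaced with serum-free DMEM, then exposed 24 h to 0.25 or 160 µg/mL test compound; cell morphology compared with untreated control after Giemsa staining under phase contrast microscopy.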

SMILES: O=[N+]([O-])c1cnc(/C=C/c2ccccc2)n1CCO
IC50 [1]: 49.3 µg/mL (≈ 190 µM) | IC50 [2]: > 200 µg/mL | IC50 [3]: 12.4 µg/mL (≈ 47.8 µM) | IC50 [4]: 49.5 µg/mL (≈ 191 µM)

SMILES: COc1ccc(/C=C/c2ncc([N+](=O)[O-])n2CCO)cc1
IC50 [1]: 146 µg/mL (≈ 506 µM) | IC50 [2]: 89.1 µg/mL (≈ 308 µM) | IC50 [3]: 30.2 µg/mL (≈ 104 µM) | IC50 [4]: 67.4 µg/mL (≈ 233 µM)

SMILES: O=[N+]([O-])c1cnc(/C=C/c2ccc(Br)cc2)n1CCO
IC50 [1]: 114 µg/mL (≈ 336 µM) | IC50 [2]: 119 µg/mL (≈ 353 µM) | IC50 [3]: 32.2 µg/mL (≈ 95.2 µM) | IC50 [4]: 19.2 µg/mL (≈ 56.8 µM)

SMILES: O=[N+]([O-])c1cnc(/C=C/c2cccc(F)c2)n1CCO
IC50 [1]: 36.6 µg/mL (≈ 132 µM) | IC50 [2]: 114 µg/mL (≈ 412 µM) | IC50 [3]: 16.8 µg/mL (≈ 60.6 µM) | IC50 [4]: 55.1 µg/mL (≈ 199 µM)

SMILES: O=[N+]([O-])c1cnc(/C=C/c2ccc(Cl)cc2)n1CCO
IC50 [1]: 32.8 µg/mL (≈ 112 µM) | IC50 [2]: > 200 µg/mL | IC50 [3]: 48.3 µg/mL (≈ 164 µM) | IC50 [4]: 32.1 µg/mL (≈ 109 µM)

pIC50 [5]: 4.65 | pIC50 [6]: 4.78
SMILES: O=[N+]([O-])c1cnc(/C=C/c2ccc(F)cc2)n1CCO
IC50 [1]: 8.8 µg/mL (≈ 31.7 µM) | IC50 [2]: 57.2 µg/mL (≈ 206 µM) | IC50 [3]: 1.7 µg/mL (≈ 6.13 µM) | IC50 [4]: 12.5 µg/mL (≈ 45.1 µM)

SMILES: O=[N+]([O-])c1cnc(/C=C/c2cccc(Cl)c2)n1CCO
IC50 [1]: 40.7 µg/mL (≈ 139 µM) | IC50 [2]: 119 µg/mL (≈ 406 µM) | IC50 [3]: 14.7 µg/mL (≈ 50 µM) | IC50 [4]: 25.7 µg/mL (≈ 87.5 µM)

SMILES: COc1cccc(/C=C/c2ncc([N+](=O)[O-])n2CCO)c1
IC50 [1]: 26.2 µg/mL (≈ 90.6 µM) | IC50 [2]: > 200 µg/mL | IC50 [3]: 46.1 µg/mL (≈ 159 µM) | IC50 [4]: 12.1 µg/mL (≈ 41.8 µM)

pIC50 [5]: 4.91 | pIC50 [6]: 5.68
SMILES: O=[N+]([O-])c1ccc(/C=C/c2ncc([N+](=O)[O-])n2CCO)cc1
IC50 [1]: 9 µg/mL (≈ 29.6 µM) | IC50 [2]: 36.4 µg/mL (≈ 120 µM) | IC50 [3]: 15.5 µg/mL (≈ 50.9 µM) | IC50 [4]: 13.9 µg/mL (≈ 45.7 µM) | Activity [7]: Non-toxic | Activity [8]: Non-toxic

SMILES: COc1ccccc1/C=C/c1ncc([N+](=O)[O-])n1CCO
IC50 [1]: 19.8 µg/mL (≈ 68.4 µM) | IC50 [2]: 188 µg/mL (≈ 649 µM) | IC50 [3]: 20.4 µg/mL (≈ 70.5 µM) | IC50 [4]: 37.3 µg/mL (≈ 129 µM)

SMILES: O=[N+]([O-])c1cnc(/C=C/c2cccc(Br)c2)n1CCO
IC50 [1]: 24.4 µg/mL (≈ 72.2 µM) | IC50 [2]: 116 µg/mL (≈ 342 µM) | IC50 [3]: 43.6 µg/mL (≈ 129 µM) | IC50 [4]: 23.4 µg/mL (≈ 69.2 µM)

pIC50 [5]: 4.80 | pIC50 [6]: 5.38
SMILES: CCOC(OCC)c1ccc(/C=C/c2ncc([N+](=O)[O-])n2CCO)cc1
IC50 [1]: 17.9 µg/mL (≈ 49.5 µM) | IC50 [2]: 59.2 µg/mL (≈ 164 µM) | IC50 [3]: 70.3 µg/mL (≈ 195 µM) | IC50 [4]: 5.9 µg/mL (≈ 16.3 µM)

pIC50 [5]: 4.72 | pIC50 [6]: 5.36
SMILES: O=[N+]([O-])c1cnc(/C=C/c2ccccc2F)n1CCO
IC50 [1]: 61.5 µg/mL (≈ 222 µM) | IC50 [2]: > 200 µg/mL | IC50 [3]: 6.8 µg/mL (≈ 24.5 µM) | IC50 [4]: 29.9 µg/mL (≈ 108 µM)

pIC50 [5]: 4.53 | pIC50 [6]: 5.19
SMILES: O=[N+]([O-])c1cnc(/C=C/c2ccccc2Cl)n1CCO
IC50 [1]: 2.9 µg/mL (≈ 9.87 µM) | IC50 [2]: 175 µg/mL (≈ 595 µM) | IC50 [3]: 17.8 µg/mL (≈ 60.6 µM) | IC50 [4]: 37.8 µg/mL (≈ 129 µM)

SMILES: Cc1ccc(/C=C/c2ncc([N+](=O)[O-])n2CCO)cc1
IC50 [1]: 42.6 µg/mL (≈ 156 µM) | IC50 [2]: 145 µg/mL (≈ 530 µM) | IC50 [3]: 2.9 µg/mL (≈ 10.6 µM) | IC50 [4]: 28.6 µg/mL (≈ 105 µM)

SMILES: O=[N+]([O-])c1cnc(/C=C/c2c(F)cccc2Cl)n1CCO
IC50 [1]: 19.6 µg/mL (≈ 62.9 µM) | IC50 [2]: 82.1 µg/mL (≈ 263 µM) | IC50 [3]: 38.1 µg/mL (≈ 122 µM) | IC50 [4]: 25.3 µg/mL (≈ 81.2 µM)

SMILES: O=[N+]([O-])c1cnc(/C=C/c2ccc(Cl)cc2Cl)n1CCO
IC50 [1]: 57.1 µg/mL (≈ 174 µM) | IC50 [2]: > 200 µg/mL | IC50 [3]: 39.3 µg/mL (≈ 120 µM) | IC50 [4]: 36.7 µg/mL (≈ 112 µM)

pIC50 [5]: 4.59 | pIC50 [6]: 4.99
SMILES: CN(C)c1ccc(/C=C/c2ncc([N+](=O)[O-])n2CCO)cc1
IC50 [1]: 17.2 µg/mL (≈ 56.9 µM) | IC50 [2]: 88 µg/mL (≈ 291 µM) | IC50 [3]: 121 µg/mL (≈ 400 µM) | IC50 [4]: 7.2 µg/mL (≈ 23.8 µM)

SMILES: O=[N+]([O-])c1cccc(/C=C/c2ncc([N+](=O)[O-])n2CCO)c1
IC50 [1]: 53.1 µg/mL (≈ 175 µM) | IC50 [2]: > 200 µg/mL | IC50 [3]: 74.6 µg/mL (≈ 245 µM) | IC50 [4]: 7 µg/mL (≈ 23 µM)

SMILES: O=[N+]([O-])c1cnc(/C=C/c2ccccc2Br)n1CCO
IC50 [1]: 27.9 µg/mL (≈ 82.5 µM) | IC50 [2]: > 200 µg/mL | IC50 [3]: 7.6 µg/mL (≈ 22.5 µM) | IC50 [4]: 9.3 µg/mL (≈ 27.5 µM)

SMILES: O=[N+]([O-])c1ccccc1/C=C/c1ncc([N+](=O)[O-])n1CCO
IC50 [1]: 11.8 µg/mL (≈ 38.8 µM) | IC50 [2]: 157 µg/mL (≈ 517 µM) | IC50 [3]: 12.8 µg/mL (≈ 42.1 µM) | IC50 [4]: 5.8 µg/mL (≈ 19.1 µM)

pIC50 [5]: 4.99 | pIC50 [6]: 4.96
SMILES: O=[N+]([O-])c1cnc(/C=C/c2ccc3ccccc3c2)n1CCO
IC50 [1]: 3.6 µg/mL (≈ 11.6 µM) | IC50 [2]: > 200 µg/mL | IC50 [3]: 19.8 µg/mL (≈ 64 µM) | IC50 [4]: 11.9 µg/mL (≈ 38.5 µM)

pIC50 [5]: 5.10 | pIC50 [6]: 5.47
SMILES: O=[N+]([O-])c1cnc(/C=C/c2ccc(OCc3ccccc3)cc2)n1CCO
IC50 [1]: 6.3 µg/mL (≈ 17.2 µM) | IC50 [2]: 34.3 µg/mL (≈ 93.9 µM) | IC50 [3]: 14.5 µg/mL (≈ 39.7 µM) | IC50 [4]: 9.8 µg/mL (≈ 26.8 µM) | Activity [7]: Non-toxic | Activity [8]: Non-toxic

SMILES: O=[N+]([O-])c1cnc(/C=C/c2cccc3ccccc23)n1CCO
IC50 [1]: 13.6 µg/mL (≈ 44 µM) | IC50 [2]: 153 µg/mL (≈ 496 µM) | IC50 [3]: 13.1 µg/mL (≈ 42.4 µM) | IC50 [4]: 8.6 µg/mL (≈ 27.8 µM)

pIC50 [5]: 5.17 | pIC50 [6]: 5.51
SMILES: NC[C@H]1O[C@H](O[C@H]2[C@H](O)[C@@H](O[C@H]3O[C@H](CO)[C@@H](O)[C@H](N)[C@H]3O)[C@H](N)C[C@@H]2N)[C@H](O)[C@@H](O)[C@@H]1O [KANAMYCIN]

SMILES: CC(C)(S)[C@@H](N)C(=O)O [PENICILLAMINE]
IC50 [1]: 6.3 µg/mL (≈ 42.2 µM) | IC50 [2]: 42.3 µg/mL (≈ 283 µM) | IC50 [3]: 5.8 µg/mL (≈ 38.9 µM) | IC50 [4]: 6.3 µg/mL (≈ 42.2 µM)
